From ChEMBL document CHEMBL2177069, “Novel peptidomimetic compounds containing redox active chalcogens and quinones as potential anticancer agents” (Eur J Med Chem, 2012)
pIC50: −log10 of the molar value. Activity calls are given as the source filed them. No cut-off for these calls is given here.

Assays:
Saccharomyces cerevisiae [1] = experiment: Growth inhibition of UFD2-deficient Saccharomyces cerevisiae YDL190C mutant at 20 ug/disc after 24 to 48 hrs by agar diffusion assay; type: functional; details: read-out: DIZ
Method in brief: (§1)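 S. cerevisiae deletion mutants or wild type grown on YPD, seeded into liquid agar medium at an optical density of 0.1. 6 mm paper discs soaked with methanolic compound solution were placed on the plates and incubated at 30 °C. Growth was checked after 1 and 2 days, and the inhibition zone diameter was recorded in mm.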

Saccharomyces cerevisiae [2] = experiment: Growth inhibition of COX17-deficient Saccharomyces cerevisiae YLL009C mutant at 20 ug/disc after 24 to 48 hrs by agar diffusion assay; type: functional; details: read-out: DIZ; method in brief: as §1
Saccharomyces cerevisiae [3] = experiment: Growth inhibition of GSH2-deficient Saccharomyces cerevisiae YOL049W mutant at 20 ug/disc after 24 to 48 hrs by agar diffusion assay; type: functional; details: read-out: DIZ; method in brief: as §1
Saccharomyces cerevisiae [4] = experiment: Growth inhibition of RCK1-deficient Saccharomyces cerevisiae YGL158W mutant at 20 ug/disc after 24 to 48 hrs by agar diffusion assay; type: functional; details: read-out: DIZ; method in brief: as §1
Saccharomyces cerevisiae [5] = experiment: Growth inhibition of GTT2-deficient Saccharomyces cerevisiae YLL060C mutant at 20 ug/disc after 24 to 48 hrs by agar diffusion assay; type: functional; details: read-out: DIZ; method in brief: as §1
Saccharomyces cerevisiae [6] = experiment: Growth inhibition of POS5-deficient Saccharomyces cerevisiae YPL188W mutant at 20 ug/disc after 24 to 48 hrs by agar diffusion assay; type: functional; details: read-out: DIZ; method in brief: as §1
Saccharomyces cerevisiae [7] = experiment: Growth inhibition of WSC4-deficient Saccharomyces cerevisiae YHL028W mutant at 20 ug/disc 24 to 48 hrs by agar diffusion assay; type: functional; details: read-out: DIZ; method in brief: as §1
Saccharomyces cerevisiae [8] = experiment: Growth inhibition of PST2-deficient Saccharomyces cerevisiae YDR032C mutant at 20 ug/disc 24 to 48 hrs by agar diffusion assay; type: functional; details: read-out: DIZ; method in brief: as §1
Saccharomyces cerevisiae [9] = experiment: Growth inhibition of SOD2-deficient Saccharomyces cerevisiae YHR008C mutant at 20 ug/disc 24 to 48 hrs by agar diffusion assay; type: functional; details: read-out: DIZ; method in brief: as §1
Saccharomyces cerevisiae [10] = experiment: Growth inhibition of SOD1-deficient Saccharomyces cerevisiae YJR104C mutant at 20 ug/disc after 24 to 48 hrs by agar diffusion assay; type: functional; details: read-out: DIZ; method in brief: as §1
Saccharomyces cerevisiae [11] = experiment: Growth inhibition of wild type Saccharomyces cerevisiae BY4741 at 20 ug/disc after 24 to 48 hrs by agar diffusion assay; type: functional; details: read-out: DIZ; method in brief: as §1
HUVEC [12] = experiment: Induction of oxidative stress in human HUVEC cells assessed as increase in superoxide free radical production after 1 hr by DHE-based by fluorescence spectrophotometric analysis; type: cell-based
Method in brief: (§2)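 Cells were seeded at 10^5 per well and given graded compound concentrations for 1 h. They were then loaded with DHE or DCF probe for 30 min in the dark. Fluorescence was read immediately: DHE ex 540/em 600 nm; DCF ex 485/em 528 nm. Results were expressed as arbitrary units per 10^5 cells.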

HUVEC [13] = experiment: Induction of oxidative stress in human HUVEC cells assessed as increase in hydrogen peroxide free radical production after 1 hr by DCF-based fluorescence spectrophotometric analysis; type: cell-based; method in brief: as §2
A-431 [14] = experiment: Induction of oxidative stress in human A431 cells assessed as increase in superoxide free radical production after 1 hr by DHE-based by fluorescence spectrophotometric analysis; type: functional, cell-based; method in brief: as §2
[15] = Cytotoxicity against human PHF cells after 24 hrs by MTT assay; type: cell-based
Method in brief: (§3)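 MTT assay. Cells were seeded at 50,000 cells/mL in medium with 10% fetal calf serum and grown for two days at 37 °C, 10% CO2. Serial dilutions of compound were then added for 24 h. MTT was added (final 0.5 mg/mL) for 2 h, and the formazan was pelleted, washed, dissolved in isopropanol with 0.4% HCl and read at 590 nm. IC50 is the concentration giving 50% of untreated-control absorbance, taken from dose-response curves; mean of two parallel experiments.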

HUVEC [16] = experiment: Cytotoxicity against human HUVEC cells after 24 hrs by MTT assay; type: cell-based; method in brief: as §3
A-431 [17] = experiment: Cytotoxicity against human A431 cells after 24 hrs by MTT assay; type: functional, cell-based; details: A-431, 24 h; method in brief: as §3
A498 = experiment: Cytotoxicity against human A498 cells after 24 hrs by MTT assay; type: functional, cell-based; details: A498, 24 h; method in brief: as §3
MCF7 [18] = experiment: Cytotoxicity against human MCF7 cells after 24 hrs by MTT assay; type: functional, cell-based; details: MCF7, 24 h; method in brief: as §3
MCF7 [19] = experiment: Induction of Cell cycle arrest in human MCF7 cells assessed as G2/M phase cells at IC50 concentration after 24 hrs by PI-staining based flow cytometric analysis (reference value: 13%); type: functional
Method in brief: (§4)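 MCF-7 cells (10^6) were treated for 24 h, with methanol as the vehicle control. Cells were fixed in cold 70% methanol at 4 °C for one day, washed with PBS, and permeabilized with 0.1% saponin in PBS. They were stained with propidium iodide plus RNase for 30 min. DNA content was read by flow cytometry, giving percentages of cells per cell-cycle phase.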

MCF7 [20] = experiment: Induction of Cell cycle arrest in human MCF7 cells assessed as S phase cells at IC50 concentration after 24 hrs by PI-staining based flow cytometric analysis (reference value: 19%); type: functional; method in brief: as §4
MCF7 [21] = experiment: Induction of Cell cycle arrest in human MCF7 cells assessed as G0/1 phase cells at IC50 concentration after 24 hrs by PI-staining based flow cytometric analysis (reference value: 68%); type: functional; method in brief: as §4
A-431 [22] = experiment: Induction of oxidative stress in human A431 cells assessed as increase in hydrogen peroxide free radical production after 1 hr by DCF-based fluorescence spectrophotometric analysis; type: functional, cell-based; method in brief: as §2
MCF7 [23] = experiment: Induction of oxidative stress in human MCF7 cells assessed as decrease in GSH level at 5 uM after 1 hr by DTNB assay relative to control; type: functional; design: scale not given: the % may be the effect or the level left
Method in brief: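 MCF-7 cells (10^6) were treated for 1 h at 37 °C, trypsinized, and washed twice with cold PBS. GSH was extracted with chilled 5% metaphosphoric acid at 4 °C for 2 h, then the lysate was centrifuged. Supernatant was mixed with 0.2 M sodium phosphate pH 8.0 and 0.04 mM DTNB for 10 min at room temperature. Absorbance was read at 412 nm against a reagent blank, and GSH was quantified from a standard curve.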

Compound | zone of inhibition at 20 µg/disc (Saccharomyces cerevisiae [1]) | zone of inhibition at 20 µg/disc (Saccharomyces cerevisiae [2]) | zone of inhibition at 20 µg/disc (Saccharomyces cerevisiae [3]) | zone of inhibition at 20 µg/disc (Saccharomyces cerevisiae [4]) | zone of inhibition at 20 µg/disc (Saccharomyces cerevisiae [5]) | zone of inhibition at 20 µg/disc (Saccharomyces cerevisiae [6]) | zone of inhibition at 20 µg/disc (Saccharomyces cerevisiae [7]) | zone of inhibition at 20 µg/disc (Saccharomyces cerevisiae [8]) | zone of inhibition at 20 µg/disc (Saccharomyces cerevisiae [9]) | zone of inhibition at 20 µg/disc (Saccharomyces cerevisiae [10]) | zone of inhibition at 20 µg/disc (Saccharomyces cerevisiae [11]) | Activity (HUVEC [12]) | Activity (HUVEC [13]) | pIC50 [15] | pIC50 (HUVEC [16]) | pIC50 (A-431 [17]) | pIC50 (A498) | pIC50 (MCF7 [18]) | further results
CC1=C(SCCC(=O)OC(CC[Se]c2ccccc2)C(=O)NC(C)(C)C)C(=O)c2ccccc2C1=O (centres undefined) | 10 mm | 10 mm | 0 mm | 0 mm | 0 mm | 0 mm | 11 mm | 12 mm | 0 mm | 10 mm | 0 mm | Non-toxic | Non-toxic | 4.96 | 4.89 | < 4.00 | < 4.00 | 4.59 | Activity (A-431 [14]): Active
CC(C)(C)NC(=O)COC(=O)c1ccc(-c2c3nc(c(-c4ccccc4)c4ccc([nH]4)c(-c4ccccc4)c4nc(c(-c5ccccc5)c5ccc2[nH]5)C=C4)C=C3)cc1 |  |  |  |  |  |  |  |  |  |  |  |  |  | < 4.00 | < 4.00 | < 4.00 | < 4.00 | < 4.00 | 
CC1=C(SCCC(=O)OC(C[Se]c2ccccc2)C(=O)NCCCCCC(=O)OCc2ccccc2)C(=O)c2ccccc2C1=O (centres undefined) | 0 mm | 0 mm | 0 mm | 0 mm | 0 mm | 0 mm | 12 mm | 12 mm | 13 mm | 18 mm | 0 mm |  |  | 4.30 | 4.64 | < 4.00 | < 4.00 | 5.00 | 
CC(C)(C)NC(=O)C(C[Se]c1ccccc1)OC(=O)c1ccc(-c2c3nc(c(-c4ccccc4)c4ccc([nH]4)c(-c4ccccc4)c4nc(c(-c5ccccc5)c5ccc2[nH]5)C=C4)C=C3)cc1 (centres undefined) |  |  |  |  |  |  |  |  |  |  |  |  |  | < 4.00 | < 4.00 | < 4.00 | < 4.00 | < 4.00 | 
CC1=C(SCCC(=O)OC(C[Se]C2=C(C)C(=O)c3ccccc3C2=O)C(=O)NC(C)(C)C)C(=O)c2ccccc2C1=O (centres undefined) |  |  |  |  |  |  |  |  |  |  |  |  |  |  | 6.00 | 6.00 | 5.52 | 5.52 | 
CC1=C([Se]CC(OC(=O)[C@@H](CSSC(C)(C)C)NC(=O)OC(C)(C)C)C(=O)NC(C)(C)C)C(=O)c2ccccc2C1=O (some centres undefined) | 0 mm | 14 mm | 14 mm | 14 mm | 20 mm | 11 mm | 20 mm | 11 mm | 18 mm | 21 mm | 0 mm | Non-toxic | Non-toxic | 5.40 | 5.70 | 5.70 | 5.30 | 5.52 | Activity (MCF7 [19]): 1.6%; Activity (MCF7 [20]): 3.9%; Activity (MCF7 [21]): 95%; Activity (A-431 [22]): Active; Activity (MCF7 [23]): 46%
CC1=C([Se]CC(OC(=O)CNC(=O)OC(C)(C)C)C(=O)NCCCCCC(=O)OCc2ccccc2)C(=O)c2ccccc2C1=O (centres undefined) | 0 mm | 0 mm | 0 mm | 0 mm | 18 mm | 0 mm | 14 mm | 11 mm | 25 mm | 20 mm | 0 mm |  |  | 5.22 | 4.44 | 5.30 | 5.15 | 5.40 | Activity (MCF7 [23]): 76%
CC1=C([Se]CC(OC(=O)c2ccc(-c3c4nc(c(-c5ccccc5)c5ccc([nH]5)c(-c5ccccc5)c5nc(c(-c6ccccc6)c6ccc3[nH]6)C=C5)C=C4)cc2)C(=O)NC(C)(C)C)C(=O)c2ccccc2C1=O (centres undefined) |  |  |  |  |  |  |  |  |  |  |  |  |  | < 4.00 | < 4.00 | < 4.00 | < 4.00 | < 4.00 | 
CC1=C(SCCC(=O)OC(CC[Se]c2ccccc2)C(=O)NCCCCCC(=O)OCc2ccccc2)C(=O)c2ccccc2C1=O (centres undefined) | 0 mm | 0 mm | 0 mm | 0 mm | 17 mm | 0 mm | 11 mm | 11 mm | 12 mm | 13 mm | 0 mm | Non-toxic | Non-toxic | 4.68 | 4.77 | < 4.00 | < 4.00 | 4.72 | Activity (A-431 [22]): Active
CC1=C(SCCC(=O)OC(C[Se]c2ccccc2)C(=O)NC(C)(C)C)C(=O)c2ccccc2C1=O (centres undefined) | 0 mm | 0 mm | 9 mm | 9 mm | 12 mm | 9 mm | 11 mm | 12 mm | 12 mm | 15 mm | 0 mm |  |  | 4.59 | 4.47 | 5.15 | < 4.00 | 4.85 | 
